This is an account of results in ChEMBL document CHEMBL3813648, “Synthesis and evaluation of antioxidant phenolic diaryl hydrazones as potent antiangiogenic agents in atherosclerosis” (Bioorg Med Chem, 2016).

The structures appear in SMILES notation. Activity calls are given as the source filed them. The rule behind the calls is not given here. Bounds are passed on as bounds.

The nature of series [1]: Antioxidant activity assessed as inhibition of DPPH free radical scavenging activity after 60 mins by UV-Visible spectrophotometry. Format: physicochemical. An outline of the steps:
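Reduction of ethanolic DPPH radical read by absorbance at 517 nm at 0 and after 60 min at room temperature. I% = 100×(A0−A60)/A0. IC50 is the concentration giving 50% radical inhibition. Run in triplicate, mean ± SEM; Trolox reference.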

Series [2] in a line: Antioxidant activity in HMEC1 assessed as inhibition of cell induced LDL oxidation by measuring TBARS level at 1 uM relative to control. The class given is functional, Homo sapiens, HMEC-1. Also on record: scale not given: the % may be the effect or the level left. An outline of the steps:
(§1)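 HMEC-1 (passage 30-36) in serum-free RPMI 1640 with native human LDL (100 µg apoB/mL). Agent added with the LDL in DMSO (0.1% final), 14 h at 37 °C. TBARS measured in the medium and expressed as % of LDL-plus-vehicle control; Trolox reference. Mean ± SEM of 4 experiments.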

The nature of series [3]: Antioxidant activity in HMEC1 assessed as inhibition of cell induced LDL oxidation by measuring TBARS level at 10 uM relative to control. Also on record: scale not given: the % may be the effect or the level left. Format: functional, Homo sapiens, HMEC-1. An outline of the steps:
as §1

Series [4] in a line: Cytotoxicity against HMEC1 assessed as cell viability at 1 uM after 24 hrs by MTT assay in absence of oxidized LDL. As to conditions: human, HMEC1 cells; read-out: Activity. Also on record: species or system HMEC-1.
The nature of series [5]: Cytoprotective activity in HMEC1 assessed as inhibition of oxidized LDL induced toxicity measured as residual viability at 1 uM after 24 hrs by MTT assay (reference value: 20 +/- 5 %). The class given is functional, Homo sapiens, HMEC-1.
Series [6] in a line: Cytoprotective activity in HMEC1 assessed as inhibition of oxidized LDL induced toxicity measured as residual viability at 10 uM after 24 hrs by MTT assay (reference value: 20 +/- 5 %). The class given is functional, Homo sapiens, HMEC-1.
Series [7] is described as follows: Cytotoxicity against HMEC1 assessed as cell viability at 10 uM after 24 hrs by MTT assay in absence of oxidized LDL. Also noted: species or system HMEC-1. As to conditions: human, HMEC1 cells; read-out: Activity.
The subject of series [8] is HMEC-1. Put plainly: Antiangiogenic activity in HMEC1 assessed as inhibition of oxidized LDL induced tube formation at 10 uM after 18 hrs by calcein staining based fluorescence microscopy. Format: functional. As to conditions: Homo sapiens. An outline of the steps:
(§2)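 HMEC-1 (passage 30-36, serum-starved 24 h) seeded at 30,000 cells/well on Matrigel. Grown 18 h at 37 °C in MCDB-131 with UV-C mildly oxidized LDL (20 µg/mL) ± agent (10 µM). Controls were 0.1% FBS (negative) and 2.5% FBS (positive). Calcein stain (1 µM, 30 min), then fluorescence microscopy. Linked cells counted as % of total cells; mean ± SEM, 4 experiments.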

The test system of series [9] is HMEC-1. Put plainly: Inhibition of oxidized LDL induced intracellular ROS formation in HMEC1 at 10 uM preincubated for 30 to 40 mins followed by H2DCFDA-AM addition by fluorescence analysis. The following applies: Homo sapiens. The class given is functional, cell-based. In a few lines: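 HMEC-1 given oxLDL (20 µg/mL) ± agent (10 µM) for 40 min. H2DCFDA-AM (5 µM final) added 30 min before the end, then cells washed three times with PBS. Homogenate fluorescence read at ex 495/em 520 nm as a ratio to unstimulated control. Mean ± SEM, 4 experiments.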

Series [10] in a line: Antiangiogenic activity in HMEC1 assessed as inhibition of oxidized LDL induced tube formation measured as residual tube at 10 uM after 18 hrs by calcein staining based fluorescence microscopy. Format: functional, Homo sapiens, HMEC-1. In a few lines:
as §2

Series [11] in a line: Antioxidant activity assessed as inhibition of DPPH free radical scavenging activity by EPR spectrophotometry. The class given is physicochemical. An outline of the steps: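 DPPH radical scavenging measured by EPR spectroscopy instead of absorbance at 517 nm, used where staining prevented the absorbance reading; value given as IC50 for 50% DPPH radical inhibition.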

Consider `COc1cc(/C=N/NC(=O)c2ccncc2)cc(Oc2cc(/C=N/NC(=O)c3ccncc3)cc(OC)c2O)c1O`, for which the IC50 in [1] was determined as 21.5 µM. The Activity in [2] is reported as 100%; in [3] it was 88%; in series [5], 42%; in series [6] it was 66%. Moreover, in series [4], the viability at 24 h, 1 µM was found to be 95%. Also, the viability at 24 h, 10 µM in [7] amounted to 92%.

Take `COc1cc(/C=N/NC(=O)OCc2ccccc2)cc(-c2cc(/C=N/NC(=O)OCc3ccccc3)cc(OC)c2O)c1O`: the IC50 in series [1] stood at 59.7 µM. Besides, the Activity is recorded as 18% in series [2], 5% in series [3], 52% in [5] and 90% in series [6]. Besides, the viability at 24 h, 1 µM in series [4] was found to be 91%. The “antiangiogenic activity (active/not active)” value in the series on HMEC-1 [8] was “Active”. Moreover, in the series on HMEC-1 [9], the “ROS inhibition (active/not active)” value is “Active”. The viability at 24 h, 10 µM in series [7] was 85%.

For the compound `COc1cc(/C=N/Nc2nc3ccccc3s2)cc(Oc2cc(/C=N/Nc3nc4ccccc4s3)cc(OC)c2O)c1O`, in [1], the IC50 came out at 8.6 µM. Besides, the Activity in series [2] was 93%; in [3], 12%; in series [5], 51%; in series [6], 69%. Moreover, the viability at 24 h, 1 µM in series [4] came out at 93%. Besides, the “antiangiogenic activity (active/not active)” value with HMEC-1 [8] is “Active”. Moreover, the “ROS inhibition (active/not active)” value in the series with HMEC-1 [9] was “Active”. In addition, in series [7], the viability at 24 h, 10 µM was determined as 80%.

`COc1cc(/C=N/N=c2\[nH]ncc3ccccc23)cc(-c2cc(/C=N/N=c3/[nH]ncc4ccccc34)cc(OC)c2O)c1O.Cl.Cl`: the Activity came to 56% in [2], 8% in series [3], 52% in series [5] and 99% in series [6].

Turning to `COc1cc(C=O)cc(Oc2cc(C=O)cc(OC)c2O)c1O`, in [1], the IC50 worked out at 289 µM. In addition, the Activity in [2] turned out to be 95%; in series [3], 87%; in series [5], 32%; in series [6], 35%. Besides, the viability at 24 h, 1 µM in series [4] was 89%. The viability at 24 h, 10 µM in series [7] came to 85%.

`COc1cc(/C=N/N=c2/[nH]ncc3ccccc23)cc(Oc2cc(/C=N/N=c3/[nH]ncc4ccccc34)cc(OC)c2O)c1O.Cl.Cl`: the IC50 in [1] amounted to 11.5 µM. Further, the Activity in series [2] is reported as 37%; in series [3], 10%; in [5] it was 56%; in series [6] it was 72%; in [10], under 5%. For the same compound, in series [4], the viability at 24 h, 1 µM is 95%. Moreover, the “ROS inhibition (active/not active)” value in the series on HMEC-1 [9] was “Active”. Further, the viability at 24 h, 10 µM in [7] turned out to be 90%.

Consider `COc1cc(/C=N/NC(=O)c2cc(C)n[nH]2)cc(Oc2cc(/C=N/NC(=O)c3cc(C)n[nH]3)cc(OC)c2O)c1O`, for which, in [1], the IC50 was 19.8 µM. Moreover, the Activity in series [2] came out at 97%; in [3], 91%; in series [5], 41%; in [6], 65%. Besides, the viability at 24 h, 1 µM in series [4] amounted to 95%. In addition, the viability at 24 h, 10 µM in series [7] turned out to be 100%.

`COc1cc(C=O)cc(-c2cc(C=O)cc(OC)c2O)c1O`: in series [1], the IC50 was 382 µM. For the same compound, the Activity in series [2] is on record as 103%; in [3], 88%; in series [5], 19%; in series [6], 21%. Moreover, the viability at 24 h, 1 µM in series [4] is 100%. Moreover, the viability at 24 h, 10 µM in series [7] turned out to be 99%.

For the compound `COc1cc(/C=N/Nc2nncc3ccccc23)cc(-c2cc(/C=N/Nc3nncc4ccccc34)cc(OC)c2O)c1O`, the half-inhibitory concentration (IC50) in [1] is 9.7 µM. The viability at 24 h, 1 µM in series [4] is 109%. The “antiangiogenic activity (active/not active)” value with HMEC-1 [8] is “Active”. For the same compound, the “ROS inhibition (active/not active)” value in the series with HMEC-1 [9] is “Active”. In series [7], the viability at 24 h, 10 µM came out at 98%.

Consider `COc1cc(/C=N/NC(=O)c2ccncc2)cc(-c2cc(/C=N/NC(=O)c3ccncc3)cc(OC)c2O)c1O`, for which, in series [1], the IC50 is 38.8 µM. Further, the Activity was determined as 112% in [2], 92% in series [3], 18% in [5] and 19% in [6]. For the same compound, the viability at 24 h, 1 µM in series [4] worked out at 100%. The viability at 24 h, 10 µM in series [7] was found to be 88%.

Consider `Cc1c(C)c2c(c(C)c1O)CCC(C)(C(=O)O)O2` (configuration not stated) [TROLOX], for which the values for the half-maximal inhibitory concentration (IC50) in [1] and in series [11] were 20.1 µM and 17.7 µM, respectively. The Activity in [2] is 57%; in [3] it was 10%; in series [5] it was 45%; in series [6], 68%; in series [10] it was 20%. Moreover, the viability at 24 h, 1 µM in series [4] is 98%. Moreover, the “antiangiogenic activity (active/not active)” value in the series with HMEC-1 [8] was “Active”. Besides, in the series with HMEC-1 [9], the “ROS inhibition (active/not active)” value was “Active”. Further, the viability at 24 h, 10 µM in series [7] was 95%.

On to `COc1cc(/C=N/Nc2nc3ccccc3s2)cc(-c2cc(/C=N/Nc3nc4ccccc4s3)cc(OC)c2O)c1O`, for which the IC50 in [1] stood at 27.7 µM. Besides, the Activity in [2] amounted to 19%; in [3] it was 7%; in [5] it was 58%; in [6] it was 91%. In addition, the viability at 24 h, 1 µM in [4] was determined as 90%. The “antiangiogenic activity (active/not active)” value with HMEC-1 [8] was “Active”. Also, in the series on HMEC-1 [9], the “ROS inhibition (active/not active)” value was “Active”. In addition, the viability at 24 h, 10 µM in [7] came to 78%.

Take `COc1cc(/C=N/NC(=O)OCc2ccccc2)cc(Oc2cc(/C=N/NC(=O)OCc3ccccc3)cc(OC)c2O)c1O`: the IC50 in series [1] is 23.6 µM. Also, the Activity turned out to be 28% in [2], 6% in series [3], 51% in series [5] and 69% in series [6]. Moreover, in [4], the viability at 24 h, 1 µM amounted to 102%. Further, the “antiangiogenic activity (active/not active)” value with HMEC-1 [8] was “inactive”. Further, the “ROS inhibition (active/not active)” value in the series on HMEC-1 [9] is “inactive”. Also, the viability at 24 h, 10 µM in series [7] was determined as 94%.

With `COc1cc(/C=N/NC(=O)c2cc(C)n[nH]2)cc(-c2cc(/C=N/NC(=O)c3cc(C)n[nH]3)cc(OC)c2O)c1O`, the IC50 in [1] is 29.1 µM. For the same compound, the Activity amounted to 99% in series [2], 71% in series [3], 14% in [5] and 40% in series [6]. The viability at 24 h, 1 µM in series [4] worked out at 107%. The viability at 24 h, 10 µM in series [7] stood at 105%.
